Assay results reported in ChEMBL document CHEMBL4007456, “Heterocyclyl Tetracyclines. 1. 7-Trifluoromethyl-8-Pyrrolidinyltetracyclines: Potent, Broad Spectrum Antibacterial Agents with Enhanced Activity against Pseudomonas aeruginosa” (2017).
In brackets after ≈: the same amount, converted by molar mass.

System: Klebsiella pneumoniae
Assay: Antibacterial activity against gram-negative Klebsiella pneumoniae KP457 harboring blacTX-M-15 extended spectrum beta-lactamase gene by CLSI method
Type: functional
In short: (§1)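 CLSI broth microdilution MIC in fresh cation-adjusted Mueller Hinton broth, supplemented with defibrinated horse blood where appropriate. Compounds serially diluted in sterile deionized water. Runs accepted when comparator antibiotics against ATCC quality-control strains fell within recommended ranges.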

Row | Compound | MIC
1 | CC(C)N1CCC[C@H]1c1cc(O)c2c(c1C(F)(F)F)C[C@H]1C[C@H]3[C@H](N(C)C)C(O)=C(C(N)=O)C(=O)[C@@]3(O)C(O)=C1C2=O | 8 µg/mL (≈ 13.5 µM)
2 | CC1CCC(c2cc(O)c3c(c2C(F)(F)F)C[C@H]2C[C@H]4[C@H](N(C)C)C(O)=C(C(N)=O)C(=O)[C@@]4(O)C(O)=C2C3=O)N1 (stereo not given in full) | 0.25 µg/mL (≈ 0.442 µM)

System: Enterobacter cloacae
Assay: Antibacterial activity against gram-negative Enterobacter cloacae EC1603 harboring tet(A) by CLSI method
Type: functional
In short: as §1

Row | Compound | MIC
3 | CC(C)N1CCC[C@H]1c1cc(O)c2c(c1C(F)(F)F)C[C@H]1C[C@H]3[C@H](N(C)C)C(O)=C(C(N)=O)C(=O)[C@@]3(O)C(O)=C1C2=O | 16 µg/mL (≈ 27 µM)
4 | CC1CCC(c2cc(O)c3c(c2C(F)(F)F)C[C@H]2C[C@H]4[C@H](N(C)C)C(O)=C(C(N)=O)C(=O)[C@@]4(O)C(O)=C2C3=O)N1 (stereo not given in full) | 8 µg/mL (≈ 14.1 µM)

System: Staphylococcus aureus
Assay: Antibacterial activity against gram-positive Staphylococcus aureus SA158 harboring tet(K) by CLSI method
Type: functional
In short: as §1

Row | Compound | MIC
5 | CC(C)N1CCC[C@H]1c1cc(O)c2c(c1C(F)(F)F)C[C@H]1C[C@H]3[C@H](N(C)C)C(O)=C(C(N)=O)C(=O)[C@@]3(O)C(O)=C1C2=O | 0.0625 µg/mL (≈ 0.105 µM)
6 | CC1CCC(c2cc(O)c3c(c2C(F)(F)F)C[C@H]2C[C@H]4[C@H](N(C)C)C(O)=C(C(N)=O)C(=O)[C@@]4(O)C(O)=C2C3=O)N1 (stereo not given in full) | ≤ 0.0156 µg/mL

System: Burkholderia cenocepacia
Assay: Antibacterial activity against gram-negative Burkholderia cenocepacia BC240 by CLSI method
Type: functional
In short: (§2)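 Defibrinated horse blood added where appropriate. Compounds serially diluted in sterile deionized water. Strains from ATCC unless otherwise noted. Runs accepted when comparator antibiotics fell within QC ranges for ATCC quality control strains.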

Row | Compound | MIC
7 | CC(C)N1CCC[C@H]1c1cc(O)c2c(c1C(F)(F)F)C[C@H]1C[C@H]3[C@H](N(C)C)C(O)=C(C(N)=O)C(=O)[C@@]3(O)C(O)=C1C2=O | 16 µg/mL (≈ 27 µM)
8 | CC1CCC(c2cc(O)c3c(c2C(F)(F)F)C[C@H]2C[C@H]4[C@H](N(C)C)C(O)=C(C(N)=O)C(=O)[C@@]4(O)C(O)=C2C3=O)N1 (stereo not given in full) | 4 µg/mL (≈ 7.07 µM)

System: Enterococcus faecalis
Assay: Antibacterial activity against gram-positive Enterococcus faecalis EFs327 harboring tet(M) by CLSI method
Type: functional
In short: as §1

Row | Compound | MIC
9 | CC(C)N1CCC[C@H]1c1cc(O)c2c(c1C(F)(F)F)C[C@H]1C[C@H]3[C@H](N(C)C)C(O)=C(C(N)=O)C(=O)[C@@]3(O)C(O)=C1C2=O | 0.5 µg/mL (≈ 0.842 µM)
10 | CC1CCC(c2cc(O)c3c(c2C(F)(F)F)C[C@H]2C[C@H]4[C@H](N(C)C)C(O)=C(C(N)=O)C(=O)[C@@]4(O)C(O)=C2C3=O)N1 (stereo not given in full) | 1 µg/mL (≈ 1.77 µM)

System: Streptococcus pneumoniae
Assay: Antibacterial activity against gram-positive Streptococcus pneumoniae SP160 harboring tet(M) by CLSI method
Type: functional
In short: as §1

Row | Compound | MIC
11 | CC(C)N1CCC[C@H]1c1cc(O)c2c(c1C(F)(F)F)C[C@H]1C[C@H]3[C@H](N(C)C)C(O)=C(C(N)=O)C(=O)[C@@]3(O)C(O)=C1C2=O | ≤ 0.0156 µg/mL
12 | CC1CCC(c2cc(O)c3c(c2C(F)(F)F)C[C@H]2C[C@H]4[C@H](N(C)C)C(O)=C(C(N)=O)C(=O)[C@@]4(O)C(O)=C2C3=O)N1 (stereo not given in full) | ≤ 0.0156 µg/mL

System: Escherichia coli
Assay: Antibacterial activity against gram-negative Escherichia coli EC107 by CLSI method
Type: functional
In short: as §2, with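 “Broth microdilution MIC per CLSI in cation-adjusted Mueller Hinton broth, prepared fresh and held at 4 °C. Defibrinated” for “Defibrinated”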

Row | Compound | MIC
13 | CC(C)N1CCC[C@H]1c1cc(O)c2c(c1C(F)(F)F)C[C@H]1C[C@H]3[C@H](N(C)C)C(O)=C(C(N)=O)C(=O)[C@@]3(O)C(O)=C1C2=O | 0.125 µg/mL (≈ 0.211 µM)
14 | CC1CCC(c2cc(O)c3c(c2C(F)(F)F)C[C@H]2C[C@H]4[C@H](N(C)C)C(O)=C(C(N)=O)C(=O)[C@@]4(O)C(O)=C2C3=O)N1 (stereo not given in full) | ≤ 0.0156 µg/mL

System: Staphylococcus aureus
Assay: Antibacterial activity against gram-positive Staphylococcus aureus SA101 by CLSI method
Type: functional
In short: as §2, with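 “Broth microdilution MIC per CLSI in cation-adjusted Mueller Hinton broth, prepared fresh and held at 4 °C. Defibrinated” for “Defibrinated”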

Row | Compound | MIC
15 | CC(C)N1CCC[C@H]1c1cc(O)c2c(c1C(F)(F)F)C[C@H]1C[C@H]3[C@H](N(C)C)C(O)=C(C(N)=O)C(=O)[C@@]3(O)C(O)=C1C2=O | 0.125 µg/mL (≈ 0.211 µM)
16 | CC1CCC(c2cc(O)c3c(c2C(F)(F)F)C[C@H]2C[C@H]4[C@H](N(C)C)C(O)=C(C(N)=O)C(=O)[C@@]4(O)C(O)=C2C3=O)N1 (stereo not given in full) | 0.125 µg/mL (≈ 0.221 µM)

System: Staphylococcus aureus
Assay: Antibacterial activity against gram-positive Staphylococcus aureus SA161 harboring tet(M) by CLSI method
Type: functional
In short: as §1

Row | Compound | MIC
17 | CC(C)N1CCC[C@H]1c1cc(O)c2c(c1C(F)(F)F)C[C@H]1C[C@H]3[C@H](N(C)C)C(O)=C(C(N)=O)C(=O)[C@@]3(O)C(O)=C1C2=O | 2 µg/mL (≈ 3.37 µM)
18 | CC1CCC(c2cc(O)c3c(c2C(F)(F)F)C[C@H]2C[C@H]4[C@H](N(C)C)C(O)=C(C(N)=O)C(=O)[C@@]4(O)C(O)=C2C3=O)N1 (stereo not given in full) | 1 µg/mL (≈ 1.77 µM)

System: Stenotrophomonas maltophilia
Assay: Antibacterial activity against gram-negative Stenotrophomonas maltophilia SM256 by CLSI method
Type: functional
In short: as §2, with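 “Broth microdilution MIC per CLSI in cation-adjusted Mueller Hinton broth, prepared fresh and held at 4 °C. Defibrinated” for “Defibrinated”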

Row | Compound | MIC
19 | CC(C)N1CCC[C@H]1c1cc(O)c2c(c1C(F)(F)F)C[C@H]1C[C@H]3[C@H](N(C)C)C(O)=C(C(N)=O)C(=O)[C@@]3(O)C(O)=C1C2=O | 4 µg/mL (≈ 6.74 µM)
20 | CC1CCC(c2cc(O)c3c(c2C(F)(F)F)C[C@H]2C[C@H]4[C@H](N(C)C)C(O)=C(C(N)=O)C(=O)[C@@]4(O)C(O)=C2C3=O)N1 (stereo not given in full) | 0.25 µg/mL (≈ 0.442 µM)

System: Enterococcus faecium
Assay: Antibacterial activity against gram-positive Enterococcus faecium EFm404 harboring tet(M) by CLSI method
Type: functional
In short: as §1

Row | Compound | MIC
21 | CC(C)N1CCC[C@H]1c1cc(O)c2c(c1C(F)(F)F)C[C@H]1C[C@H]3[C@H](N(C)C)C(O)=C(C(N)=O)C(=O)[C@@]3(O)C(O)=C1C2=O | 0.25 µg/mL (≈ 0.421 µM)
22 | CC1CCC(c2cc(O)c3c(c2C(F)(F)F)C[C@H]2C[C@H]4[C@H](N(C)C)C(O)=C(C(N)=O)C(=O)[C@@]4(O)C(O)=C2C3=O)N1 (stereo not given in full) | 0.25 µg/mL (≈ 0.442 µM)

System: Escherichia coli
Assay: Antibacterial activity against gram-negative Escherichia coli EC155 harboring tet(A) by CLSI method
Type: functional
In short: as §1

Row | Compound | MIC
23 | CC(C)N1CCC[C@H]1c1cc(O)c2c(c1C(F)(F)F)C[C@H]1C[C@H]3[C@H](N(C)C)C(O)=C(C(N)=O)C(=O)[C@@]3(O)C(O)=C1C2=O | 1 µg/mL (≈ 1.68 µM)
24 | CC1CCC(c2cc(O)c3c(c2C(F)(F)F)C[C@H]2C[C@H]4[C@H](N(C)C)C(O)=C(C(N)=O)C(=O)[C@@]4(O)C(O)=C2C3=O)N1 (stereo not given in full) | 0.5 µg/mL (≈ 0.884 µM)

System: Acinetobacter baumannii
Assay: Antibacterial activity against gram-negative Acinetobacter baumannii AB250 by CLSI method
Type: functional
In short: as §2, with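 “Broth microdilution MIC per CLSI in cation-adjusted Mueller Hinton broth, prepared fresh and held at 4 °C. Defibrinated” for “Defibrinated”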

Row | Compound | MIC
25 | CC(C)N1CCC[C@H]1c1cc(O)c2c(c1C(F)(F)F)C[C@H]1C[C@H]3[C@H](N(C)C)C(O)=C(C(N)=O)C(=O)[C@@]3(O)C(O)=C1C2=O | 2 µg/mL (≈ 3.37 µM)
26 | CC1CCC(c2cc(O)c3c(c2C(F)(F)F)C[C@H]2C[C@H]4[C@H](N(C)C)C(O)=C(C(N)=O)C(=O)[C@@]4(O)C(O)=C2C3=O)N1 (stereo not given in full) | 0.5 µg/mL (≈ 0.884 µM)

System: Pseudomonas aeruginosa
Assay: Antibacterial activity against gram-negative Pseudomonas aeruginosa PA555 by CLSI method
Type: functional
In short: as §2, with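 “Broth microdilution MIC per CLSI in cation-adjusted Mueller Hinton broth, prepared fresh and held at 4 °C. Defibrinated” for “Defibrinated”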

Row | Compound | MIC
27 | CC(C)N1CCC[C@H]1c1cc(O)c2c(c1C(F)(F)F)C[C@H]1C[C@H]3[C@H](N(C)C)C(O)=C(C(N)=O)C(=O)[C@@]3(O)C(O)=C1C2=O | 32 µg/mL (≈ 53.9 µM)
28 | CC1CCC(c2cc(O)c3c(c2C(F)(F)F)C[C@H]2C[C@H]4[C@H](N(C)C)C(O)=C(C(N)=O)C(=O)[C@@]4(O)C(O)=C2C3=O)N1 (stereo not given in full) | 8 µg/mL (≈ 14.1 µM)

System: Proteus mirabilis
Assay: Antibacterial activity against gram-negative Proteus mirabilis PM385 by CLSI method
Type: functional
In short: as §2, with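 “Broth microdilution MIC per CLSI in cation-adjusted Mueller Hinton broth, prepared fresh and held at 4 °C. Defibrinated” for “Defibrinated”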

Row | Compound | MIC
29 | CC(C)N1CCC[C@H]1c1cc(O)c2c(c1C(F)(F)F)C[C@H]1C[C@H]3[C@H](N(C)C)C(O)=C(C(N)=O)C(=O)[C@@]3(O)C(O)=C1C2=O | 4 µg/mL (≈ 6.74 µM)
30 | CC1CCC(c2cc(O)c3c(c2C(F)(F)F)C[C@H]2C[C@H]4[C@H](N(C)C)C(O)=C(C(N)=O)C(=O)[C@@]4(O)C(O)=C2C3=O)N1 (stereo not given in full) | 0.5 µg/mL (≈ 0.884 µM)
